Results published in paper PMC8225578 (Journal of medicinal chemistry, 2021).
Like-named read-outs stand apart in the source and are kept apart here. Starred links: 1 amine or outer side, 2 acyl side, 3 side chain; linkers in the order of their positions; H or OH if unused. Non-standard residues stand in square brackets, D forms with d. Residues, ends and D or L forms follow the SMILES beside them. No end group written: not given here. X2 = N6‑isopropyl‑N6‑phenethyl‑lysine, CC(C)N(CCCC[C@H](N[*:1])C(=O)[*:2])CCc1ccccc1; Lys(Et,iPr) = CCN(CCCC[C@H](N)C(=O)O)C(C)C; Me3 = trimethyl (on lysine, Kme3)

Tests used:
[1] = target: H3K36me3 peptide 31-40 (Homo sapiens) (UniProt P68431); details: cited from earlier work
PHF1 Tudor domain [2] = target: T1, PHF1 Tudor domain (Homo sapiens, UniProt O43189); details: previously reported 10-mer peptide; cited from earlier work
T1 sequence (O43189 25-87): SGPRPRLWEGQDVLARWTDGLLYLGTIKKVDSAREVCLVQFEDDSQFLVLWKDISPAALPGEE

PHF1 Tudor domain [3] = target: T1, PHF1 Tudor domain; assay: ITC binding to PHF1 Tudor domain; details: wildtype PHF1 Tudor domain
PHF1 Tudor W41A = PHF1 Tudor W41A (Homo sapiens, UniProt O43189, W41A); assay: ITC binding to PHF1 Tudor aromatic cage mutant W41A
Chain of PHF1 Tudor W41A (O43189 25-87 W41A): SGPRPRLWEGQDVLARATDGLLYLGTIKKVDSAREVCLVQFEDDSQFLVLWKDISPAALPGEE
Procedure, shortened: (§1)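 ITC at 25 °C in 25 mM Tris-HCl pH 7.5, 150 mM NaCl, 2 mM β-mercaptoethanol; typically 100 µM protein, 1 mM compound (10:1). 26 injections, 180 s apart, one-site fit. Fits reach Kd ~100 µM; weaker binding is reported >100 µM. Two independent runs, mean ± SD.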

PHF1 Tudor Y47A = PHF1 Tudor Y47A (Homo sapiens, UniProt O43189, Y47A); assay: ITC binding to PHF1 Tudor aromatic cage mutant Y47A
Chain of PHF1 Tudor Y47A (O43189 25-87 Y47A): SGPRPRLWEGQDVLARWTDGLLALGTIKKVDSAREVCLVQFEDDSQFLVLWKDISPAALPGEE
Procedure, shortened: as §1

PHF1 Tudor F65A = PHF1 Tudor F65A (Homo sapiens, UniProt O43189, F65A); assay: ITC binding to PHF1 Tudor aromatic cage mutant F65A
Chain of PHF1 Tudor F65A (O43189 25-87 F65A): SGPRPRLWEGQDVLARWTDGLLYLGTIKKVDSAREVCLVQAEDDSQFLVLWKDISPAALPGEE
Procedure, shortened: as §1

[4] = target: H3K36me3 15-residue peptide (Homo sapiens) (UniProt P68431); details: cited from earlier work
[5] = target: T2, PHF1 Tudor domain (residues 25-87), N-terminal His tag (UniProt O43189-1 25-87); assay: ITC
T2 sequence (O43189 25-87): as the sequence (O43189 25-87) above

[6] = target: PHF1 Tudor domain (residues 25-87) Y47A, N-terminal His tag (UniProt O43189-1 25-87, Y47A); assay: ITC
Chain of PHF1 Tudor domain (residues 25-87) Y47A, N-terminal His tag (O43189 25-87 Y47A): as the sequence (O43189 25-87 Y47A) above

[7] = target: T2, PHF1 Tudor domain (residues 25-87), …; assay: ITC; remark: listed apart in the source
[8] = target: PHF19 Tudor domain (residues 49-115), N-terminal His tag; assay: ITC

Chain of PHF1 Tudor (O43189 26-89): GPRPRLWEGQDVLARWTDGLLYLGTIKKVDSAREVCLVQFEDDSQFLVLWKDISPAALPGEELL
Chain of PHF1 (O43189 whole entry): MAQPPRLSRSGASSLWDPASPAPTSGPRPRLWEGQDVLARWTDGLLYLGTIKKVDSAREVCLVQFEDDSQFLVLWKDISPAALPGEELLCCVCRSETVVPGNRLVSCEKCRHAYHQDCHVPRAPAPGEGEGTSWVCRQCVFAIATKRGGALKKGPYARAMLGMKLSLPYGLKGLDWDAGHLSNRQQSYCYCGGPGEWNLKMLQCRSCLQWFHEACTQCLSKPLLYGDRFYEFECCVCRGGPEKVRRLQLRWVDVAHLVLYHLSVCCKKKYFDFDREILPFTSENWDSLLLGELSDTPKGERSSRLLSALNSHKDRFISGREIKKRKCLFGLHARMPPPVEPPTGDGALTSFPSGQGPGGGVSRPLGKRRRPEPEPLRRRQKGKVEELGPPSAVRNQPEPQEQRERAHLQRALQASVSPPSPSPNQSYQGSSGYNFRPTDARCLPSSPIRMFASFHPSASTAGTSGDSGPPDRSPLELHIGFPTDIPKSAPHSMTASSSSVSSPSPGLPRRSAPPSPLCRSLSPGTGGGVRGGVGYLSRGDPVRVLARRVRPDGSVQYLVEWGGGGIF

Question: Which Kd [1] does the source give for PHF1 Tudor (from UniProt O43189) here?
Answer: 16 µM

Question: Which Kd (PHF1 Tudor domain [2]) does the source give for “H3(31—40): previously reported 10-mer H3K36me3 peptide (ATGGVK(Me3)KPHR; UniProt P68431 32-41, looked up, fragment)” here?
Answer: 16 ± 4 µM

Question: Which “fold less potent than UNC6641” value (PHF1 Tudor domain [3]) does the source give for `CCN(CCCC[C@H](NC(=O)[C@@H](NC(=O)CNC(=O)CN)C(C)C)C(=O)N[C@@H](CCCCN)C(=O)N1CCC[C@H]1C(=O)N[C@@H](CC(C)C)C(=O)N[C@@H](CCCNC(=N)N)C(N)=O)C(C)C` [UNC7643, Amino(((S)-5-amino-4-((S)-2-((S)-1-((2S,5S,8S)-14-amino-2-(4-aminobutyl)-5-(4-(ethyl(isopropyl)amino)butyl)-8-isopropyl-4,7,10,13-tetraoxo-3,6,9,12-tetraazatetradecanoyl)pyrrolidine-2-carboxamido)-4-methylpentanamido)-5-oxopentyl)amino)methaniminium] (H-GGV[Lys(Et,iPr)]KPLR-NH2) here?
Answer: about 10 fold

Question: And the “binding to mutant (in words)” value (PHF1 Tudor W41A)?
Answer: failed to bind

Question: What about the “binding to mutant (in words)” value (PHF1 Tudor Y47A) of the same molecule?
Answer: failed to bind

Question: And the “binding to mutant (in words)” value (PHF1 Tudor F65A)?
Answer: failed to bind

Question: With PHF1 (from UniProt O43189) as the molecule, how does the Kd [4] read?
Answer: 4 µM

Question: Which results are given for GGV[N6‑ethyl‑N6‑isopropyl‑lysine]KPLR-NH2 [UNC7643]?
Answer: Kd [5]: 10.1 µM; Kd [6]: > 100 µM

Question: With GGVK(Me3)KPHR-NH2 [H3K36me3 peptide H3(33-40), GGVKme3KPHR] as the molecule, how does the Kd [7] read?
Answer: 22.3 µM

Question: With GGV[N6‑ethyl‑N6‑(1-(furan-2-yl)ethyl)‑lysine]KPLR-NH2 [UNC6640] as the molecule, how does the Kd [5] read?
Answer: 17.9 µM

Question: Which Kd [8] does the source give for GGV[X2]KPLR-NH2 [UNC6641] here?
Answer: 2.1 µM

Question: What about the Kd [6] of the same molecule?
Answer: > 100 µM

Question: For VGVK(Me3)KPH-NH2 [H3K36me3 peptide H3(33-39) G33V, VGVKme3KPH], which Kd [7] is on record?
Answer: 48 µM

Question: Which Kd [7] does the source give for GGVK(Me3)KPH-NH2 [H3K36me3 peptide H3(33-39), GGVKme3KPH] here?
Answer: 52 µM
